Source: ChEMBL document CHEMBL1154122, “A comprehensive study of Sansalvamide A derivatives: The structure-activity relationships of 78 derivatives in two pancreatic cancer cell lines” (2009)
Square brackets hold non-standard residues; d marks the D form. Peptide text beside a SMILES is read from it. * marks the point of attachment. dNMeF = CN[C@H](Cc1ccccc1)C(=O)O; NMeL = CN[C@@H](CC(C)C)C(=O)O; dNMeL = CN[C@H](CC(C)C)C(=O)O; Cbz = O=C(OCc1ccccc1)*

Experiments:
[1] = Cytotoxicity against human PL45 cells after 56 hrs by [3H]thymidine uptake assay; type: functional
How it was run: (§1)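 Cells seeded at 2000–2500/well in DMEM with L-glutamine, 10% FBS and 1% penicillin-streptomycin. […] After 56 h, 3H-thymidine was added for 16 h more (72 h total), then cells were harvested and counted (CPM). Inhibition = 1 − CPM treated/DMSO; IC50 taken from curves, mean and SEM.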

BXPC-3 = assay: Cytotoxicity against human BxPC3 cells after 56 hrs by [3H]thymidine uptake assay; type: functional; how it was run: as §1

| Compound | growth inhibition (GI) [1] | growth inhibition (GI) (BXPC-3) |
| --- | --- | --- |
| CC(C)C[C@@H]1NC(=O)[C@H](CC(C)C)N(C)C(=O)[C@H](Cc2ccccc2)NC(=O)[C@H](CC(C)C)N(C)C(=O)[C@H](C(C)C)NC1=O | 38% | 9% |
| CC(C)C[C@H]1NC(=O)[C@@H](Cc2ccccc2)NC(=O)[C@@H](CC(C)C)NC(=O)[C@@H](C(C)C)NC(=O)[C@@H](CC(C)C)NC1=O | 17% | 30% |
| CC(C)C[C@@H]1C(=O)N[C@H](CC(C)C)C(=O)N[C@H](C(C)C)C(=O)N[C@H](CC(C)C)C(=O)N[C@H](Cc2ccccc2)C(=O)N1C | 43% | 33% |
| CC(C)C[C@H]1NC(=O)[C@@H](Cc2ccccc2)NC(=O)[C@@H](CC(C)C)NC(=O)[C@@H](C(C)C)N(C)C(=O)[C@@H](CC(C)C)NC1=O | 6% | 31% |
| CC(C)C[C@@H]1C(=O)N[C@H](CC(C)C)C(=O)N[C@H](C(C)C)C(=O)N(C)[C@H](CC(C)C)C(=O)N[C@H](Cc2ccccc2)C(=O)N1C | 6% | 33% |
| CC(C)C[C@@H]1NC(=O)[C@H](C)NC(=O)[C@H](CC(C)C)NC(=O)[C@H](CC(C)C)NC(=O)[C@H](Cc2ccccc2)NC1=O (cyclo(ALFLL)) | 18% | 20% |
| CC(C)C[C@@H]1NC(=O)[C@H](Cc2ccccc2)NC(=O)[C@H](CC(C)C)NC(=O)[C@H](C(C)C)NC(=O)[C@H](CCCCNC(=O)OCc2ccccc2)NC1=O (cyclo(FLK(Cbz)VL)) | 0% | 8% |
| CC(C)C[C@@H]1NC(=O)[C@H](Cc2ccccc2)NC(=O)[C@@H](Cc2ccccc2)N(C)C(=O)[C@H](C(C)C)NC(=O)[C@H](CCCCNC(=O)OCc2ccccc2)NC1=O (cyclo(FLK(Cbz)V[dNMeF])) | 44% | 0% |
| CC(C)C[C@@H]1NC(=O)[C@H](Cc2ccccc2)NC(=O)[C@H](CC(C)C)NC(=O)[C@@H](C(C)C)NC(=O)[C@H](CCCCNC(=O)OCc2ccccc2)NC1=O (cyclo(FLK(Cbz)[dV]L)) | 0% | 29% |
| CC(C)C[C@@H]1NC(=O)[C@H](Cc2ccccc2)NC(=O)[C@H](CC(C)C)NC(=O)[C@H](C(C)C)NC(=O)[C@H](CCCCN)NC1=O (cyclo(FLKVL)) | 0% | 8% |
| CC(C)C[C@@H]1NC(=O)[C@H](Cc2ccccc2)NC(=O)[C@@H](Cc2ccccc2)N(C)C(=O)[C@H](C(C)C)NC(=O)[C@H](CCCCN)NC1=O (cyclo(FLKV[dNMeF])) | 26% | 30% |
| CC(C)C[C@@H]1NC(=O)[C@H](Cc2ccccc2)NC(=O)[C@H](CC(C)C)NC(=O)[C@@H](C(C)C)NC(=O)[C@H](CCCCN)NC1=O (cyclo(FLK[dV]L)) | 23% | 24% |
| CC(C)C[C@@H]1NC(=O)[C@H](Cc2ccccc2)NC(=O)[C@H](CC(C)C)N(C)C(=O)[C@H](C(C)C)NC(=O)[C@H](CC(C)C)NC1=O (cyclo(FLLV[NMeL])) | 0% | 0% |
| CC(C)C[C@@H]1NC(=O)[C@H](Cc2ccccc2)NC(=O)[C@@H](CC(C)C)N(C)C(=O)[C@H](C(C)C)NC(=O)[C@H](CC(C)C)NC1=O (cyclo(FLLV[dNMeL])) | 5% | 2% |
| CC(C)C[C@@H]1NC(=O)[C@H](Cc2ccccc2)NC(=O)[C@@H](CO)NC(=O)[C@H](C(C)C)NC(=O)[C@H](CC(C)C)NC1=O (cyclo(FLLV[dS])) | 32% | 25% |
